Tests used:
[1] = target: T1, Amine oxidase [flavin-containing] A (Bos taurus, UniProt P21398); assay: Inhibition of bovine brain MAOA using kynuramine as a substrate after 30 mins by spectrofluorometric method
T1 sequence (P21398 whole entry): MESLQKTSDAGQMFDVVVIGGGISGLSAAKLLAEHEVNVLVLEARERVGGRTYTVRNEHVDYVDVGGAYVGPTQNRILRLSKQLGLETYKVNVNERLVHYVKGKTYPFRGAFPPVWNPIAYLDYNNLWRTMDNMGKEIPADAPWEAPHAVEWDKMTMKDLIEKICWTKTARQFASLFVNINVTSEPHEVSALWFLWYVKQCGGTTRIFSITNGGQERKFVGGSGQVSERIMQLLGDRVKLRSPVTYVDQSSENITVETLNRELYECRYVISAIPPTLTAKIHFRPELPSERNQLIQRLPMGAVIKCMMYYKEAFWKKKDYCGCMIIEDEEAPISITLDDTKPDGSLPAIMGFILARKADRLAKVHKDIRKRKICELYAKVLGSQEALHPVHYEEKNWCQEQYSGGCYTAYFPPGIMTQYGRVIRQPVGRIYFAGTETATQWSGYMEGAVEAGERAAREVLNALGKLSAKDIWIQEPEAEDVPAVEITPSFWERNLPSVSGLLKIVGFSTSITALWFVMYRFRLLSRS
Outline: (§1)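 Mitochondria isolated from beef brain were pretreated for 30 min at 38 °C with 1 μM L-deprenyl to isolate MAO-A, or with 1 μM clorgyline to isolate MAO-B. Compounds in DMSO were preincubated for 30 min at 38 °C in potassium phosphate buffer at pH 7.4. Kynuramine was then added at four concentrations (5 μM–0.1 mM final) for 30 min.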

[2] = organism: Bos taurus; assay: Selectivity index, ratio of Ki for bovine MAOB to Ki for bovine MAOA
Outline: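 Selectivity was calculated as Ki(MAO-B)/Ki(MAO-A). Each Ki came from a Dixon plot of kynuramine deamination by beef brain mitochondria, with 1 μM clorgyline present for MAO-B or 1 μM L-deprenyl for MAO-A, read fluorimetrically.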

[3] = target: T2, Amine oxidase [flavin-containing] B (Bos taurus, UniProt P56560); assay: Inhibition of bovine brain MAOB using kynuramine as a substrate after 30 mins by spectrofluorometric method; outline: as §1
T2 sequence (P56560 whole entry): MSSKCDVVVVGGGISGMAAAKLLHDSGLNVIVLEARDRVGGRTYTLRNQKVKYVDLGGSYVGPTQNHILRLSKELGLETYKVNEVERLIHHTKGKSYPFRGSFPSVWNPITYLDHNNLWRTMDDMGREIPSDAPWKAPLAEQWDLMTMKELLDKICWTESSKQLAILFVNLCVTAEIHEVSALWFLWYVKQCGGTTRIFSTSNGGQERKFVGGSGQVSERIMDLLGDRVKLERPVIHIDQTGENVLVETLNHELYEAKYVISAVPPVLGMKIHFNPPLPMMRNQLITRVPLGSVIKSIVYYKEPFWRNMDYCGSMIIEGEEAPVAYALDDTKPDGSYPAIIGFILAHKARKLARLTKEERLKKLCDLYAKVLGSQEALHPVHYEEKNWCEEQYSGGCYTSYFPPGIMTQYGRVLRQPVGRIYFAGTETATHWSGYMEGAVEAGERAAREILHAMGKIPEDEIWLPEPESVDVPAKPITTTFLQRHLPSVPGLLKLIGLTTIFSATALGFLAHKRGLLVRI

Row | Compound | Ki [1] [µM] | Ratio Ki [2] | Ki [3] [µM]
1 | C=CCn1ccc(N2C[C@H](CNC)OC2=O)c1 | 0.1 | 20 | 2
2 | Cn1ccc(N2C[C@H](CN)OC2=O)c1 | 0.01 | 18000 | 180
3 | Cn1ccc(N2C[C@H](CN=[N+]=[N-])OC2=O)c1 | 0.2 | 1800 | 360
4 | C=CCn1ccc(N2C[C@H](CN=[N+]=[N-])OC2=O)c1 | 0.004 | 25000 | 100
5 | CNC[C@H]1CN(c2ccn(C)c2)C(=O)O1 | 0.007 | > 14300 | > 100
6 | COC[C@H]1CN(c2ccc(OCC[C@@H](O)C(F)(F)F)cc2)C(=O)O1 [BEFLOXATONE] | 0.0025 | 88 | 0.22
7 | C=CCn1ccc(N2C[C@H](CN)OC2=O)c1 | 0.7 | 11 | 8
8 | C=CCn1ccc(N2C[C@H](CO)OC2=O)c1 | 0.35 | 1790 | 625

Now from value to compound:

Row | Ki [1] [µM] | Ratio Ki [2] | Ki [3] [µM] | Compound
9 | 0.0008 | 25000 | 20 | CCn1ccc(N2C[C@H](CN=[N+]=[N-])OC2=O)c1
10 | 0.08 | 225 | 18 | CCn1ccc(N2C[C@H](CNC)OC2=O)c1
11 | 0.0006 | 2170 | 1.3 | CCn1ccc(N2C[C@H](COC)OC2=O)c1
12 | 0.3 | 567 | 170 | COC[C@H]1CN(c2ccn(C)c2)C(=O)O1
13 | 0.13 | 192 | 25 | CCn1ccc(N2C[C@H](CN)OC2=O)c1
14 | 0.001 | 200000 | 200 | C=CCn1ccc(N2C[C@H](COC)OC2=O)c1
15 | 0.003 | 100 | 0.3 | CCn1ccc(N2C[C@H](CO)OC2=O)c1
16 | 1 | > 10 | > 10 | Cn1ccc(N2C[C@H](CO)OC2=O)c1
